How the values were obtained:
Monoglyceride lipase = molecular target: T1, Monoglyceride lipase (Homo sapiens, UniProt Q99685); experiment: Inhibition of human recombinant MAGL using 7-HCA as substrate preincubated for 30 mins followed by substrate addition measured after 60 mins by fluorescence assay
T1 sequence (Q99685 whole entry): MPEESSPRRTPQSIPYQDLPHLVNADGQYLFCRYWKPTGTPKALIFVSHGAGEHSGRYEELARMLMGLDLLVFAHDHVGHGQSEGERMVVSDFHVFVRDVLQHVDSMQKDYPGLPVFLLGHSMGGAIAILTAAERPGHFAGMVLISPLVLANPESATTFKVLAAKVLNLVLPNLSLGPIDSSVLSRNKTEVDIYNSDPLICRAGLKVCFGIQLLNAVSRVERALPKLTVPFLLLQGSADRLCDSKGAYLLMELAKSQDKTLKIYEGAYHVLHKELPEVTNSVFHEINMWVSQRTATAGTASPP
Procedure, shortened: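 Reaction started with 7-HCA (5 μM final), run 60 min, fluorescence Ex/Em 340/465. Percent inhibition versus no-compound and full-inhibition controls; IC50 from four-parameter fit.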

[1] = molecular target: T2, Monoglyceride lipase (Homo sapiens) (UniProt Q99685); experiment: Ratio of Kinact to Ki for human recombinant MAGL using 7-HCA as substrate after 60 mins by fluorescence assay
T2 sequence (whole entry): T1 sequence (Q99685 whole entry)
Procedure, shortened: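 Run as the MAGL 7-HCA assay, but substrate added with no preincubation (T = 0), fluorescence read every minute at decreasing compound concentrations to give progress curves. kobs from each curve; kinact/KI from a plot of kobs against compound concentration.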

[2] = Lipophilicity, log D of the compound; format: physicochemical; conditions: octanol/water
[3] = molecular target: T3, Fatty-acid amide hydrolase 1 (Homo sapiens, UniProt O00519); experiment: Inhibition of human recombinant FAAH using arachidonoyl-AMC as substrate preincubated for 30 mins followed by substrate addition measured after 60 mins by fluorescence assay
T3 sequence (O00519 whole entry): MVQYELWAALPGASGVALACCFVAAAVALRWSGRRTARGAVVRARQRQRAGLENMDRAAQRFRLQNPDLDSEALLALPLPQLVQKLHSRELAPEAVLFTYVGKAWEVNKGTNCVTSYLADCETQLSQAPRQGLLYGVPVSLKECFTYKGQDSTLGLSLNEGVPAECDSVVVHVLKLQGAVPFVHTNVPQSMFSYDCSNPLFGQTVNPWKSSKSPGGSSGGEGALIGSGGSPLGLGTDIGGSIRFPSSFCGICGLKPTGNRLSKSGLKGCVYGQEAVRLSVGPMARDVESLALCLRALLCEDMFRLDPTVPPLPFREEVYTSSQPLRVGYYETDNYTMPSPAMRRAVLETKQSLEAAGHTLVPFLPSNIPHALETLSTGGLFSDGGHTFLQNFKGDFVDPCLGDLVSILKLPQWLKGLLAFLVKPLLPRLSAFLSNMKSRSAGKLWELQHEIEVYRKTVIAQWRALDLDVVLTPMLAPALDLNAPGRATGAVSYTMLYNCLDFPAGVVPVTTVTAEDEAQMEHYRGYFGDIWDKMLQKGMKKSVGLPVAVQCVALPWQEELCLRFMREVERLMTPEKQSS
Procedure, shortened: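 Human recombinant FAAH (0.0125 unit final) in 50 mM Tris pH 9.0, 1 mM EDTA, preincubated 30 min at room temperature with compound (final 30 μM–0.3 nM). Arachidonoyl-AMC added (5 μM final), reaction run 60 min, fluorescence Ex/Em 355/460. Percent inhibition versus no-compound and full-inhibition controls.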

## O=C(OC(C(F)(F)F)C(F)(F)F)N1CC(c2ccn(-c3cnccn3)n2)C1
Monoglyceride lipase
  IC50: 0.00074 µM
[1]
  Ratio: 329000 M⁻¹ s⁻¹
[2]
  logD: 2.8
[3]
  IC50: 1.1 µM

## O=C(OC(C(F)(F)F)C(F)(F)F)N1CC(c2cc(-c3ccccc3)n(-c3ccccc3)n2)C1
Monoglyceride lipase
  IC50: 0.0003 µM
[1]
  Ratio: 293000 M⁻¹ s⁻¹
[2]
  logD: 5.7
[3]
  IC50: 0.49 µM

## O=C(OC(C(F)(F)F)C(F)(F)F)N1CC(c2nc(-c3ccccc3)no2)C1
Monoglyceride lipase
  IC50: 0.00038 µM
[1]
  Ratio: 840000 M⁻¹ s⁻¹
[2]
  logD: 4.2
[3]
  IC50: 0.42 µM

## O=C(OC(C(F)(F)F)C(F)(F)F)N1CC(c2ccn(C3CCOCC3)n2)C1
Monoglyceride lipase
  IC50: 0.0019 µM
[1]
  Ratio: 102000 M⁻¹ s⁻¹
[2]
  logD: 3.2
[3]
  IC50: 9.4 µM

## Cn1ccc(C2CN(C(=O)OC(C(F)(F)F)C(F)(F)F)C2)n1
Monoglyceride lipase
  IC50: 0.039 µM
[1]
  Ratio: 4050 M⁻¹ s⁻¹
[2]
  logD: 2.4
[3]
  IC50: > 20 µM

## O=C(OC(C(F)(F)F)C(F)(F)F)N1CC(c2ccn(Cc3ccccc3)n2)C1
Monoglyceride lipase
  IC50: 0.00041 µM
[1]
  Ratio: 791000 M⁻¹ s⁻¹
[2]
  logD: 4.4
[3]
  IC50: 0.16 µM

## O=C(OC(C(F)(F)F)C(F)(F)F)N1CC(c2ccnc(N3CCOCC3)n2)C1
Monoglyceride lipase
  IC50: 0.0019 µM
[1]
  Ratio: 121000 M⁻¹ s⁻¹
[2]
  logD: 3
[3]
  IC50: > 30 µM

## O=C(OC(C(F)(F)F)C(F)(F)F)N1CC(c2ccn(-c3ccc(F)c(F)c3)n2)C1
Monoglyceride lipase
  IC50: 0.00018 µM
[1]
  Ratio: 978000 M⁻¹ s⁻¹
[2]
  logD: 4.6
[3]
  IC50: 0.67 µM

## O=C(OC(C(F)(F)F)C(F)(F)F)N1CC(N2CCN(c3ncccn3)CC2)C1
Monoglyceride lipase
  IC50: 0.0032 µM
[1]
  Ratio: 18000 M⁻¹ s⁻¹
[2]
  logD: 2.9
[3]
  IC50: 2.5 µM

Source: ChEMBL document CHEMBL4028902, “Azetidine and Piperidine Carbamates as Efficient, Covalent Inhibitors of Monoacylglycerol Lipase” (J Med Chem, 2017)
